These results are taken from PMC10114714 (ACS Bio & Med Chem Au, 2021).

Entries after “also recorded” stand apart in the source; their conditions may differ.

Data set [1] addresses T1, human mGlu5 (Homo sapiens, UniProt P41594). Nature of the data set: Calcium fluorescence triple-add assay, mGlu5 PAM mode. The format is cell-based.
Data set [2] deals with rat mGlu5 (Rattus norvegicus, UniProt P31424). The experiment in a line: [3H]methoxyPEPy radioligand competition binding. The note with it: for displacement of [3H]methoxyPEPy radioligand binding: concentrations up to 100 μM, in words.
In data set [3] the test system is mGlu1–4,7,8. Nature of the data set: Functional selectivity over the other mGlu receptors. The format is cell-based.
Data set [4] can be described thus: Intrinsic clearance in liver microsomes, rat. The format is in vitro ADME. The note with it: pH 7.4. (Liver microsomes are a subcellular fraction often used to study metabolism.)
A short description of data set [5]: Intrinsic clearance in liver microsomes, human. The note with it: pH 7.4. In kind it is in vitro ADME.
A short description of data set [6]: Plasma protein binding, rat. The format is in vitro ADME. The note with it: pH 7.4.
Data set [7] is described as follows: Plasma protein binding, human. In kind it is in vitro ADME. The note with it: pH 7.4.
The nature of data set [8]: Brain homogenate binding, rat. The format is in vitro ADME. The note with it: pH 7.4, Rat fu,b.
Data set [9] is described as follows: Rat IV plasma/brain level. The format is in vivo. The note with it: male, Sprague-Dawley, brain and plasma, 0.2 mg/kg.
Data set [10] in a line: Rat IV and PO pharmacokinetics. The format is in vivo. The essentials: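 Plasma pharmacokinetics with IV dosing at 0.20 mg/kg and PO dosing at 10 mg/kg. Read-outs are Cmax, tmax, AUCinf, t1/2 and oral bioavailability F.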
The subject of data set [11] is amphetamine-induced hyperlocomotion. The experiment in a line: Reversal of amphetamine-induced hyperlocomotion. In kind it is in vivo. The note with it: rat. The essentials:
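Male Sprague–Dawley rats, n = 7-8 per group. Test compound is given i.p. at 30 or 60 mg/kg in 10% Tween 80 in H2O, 30 min before amphetamine at 0.75 mg/kg s.c. Locomotion is compared with a vehicle/amphetamine control group.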

Data set [12] has as its target T1, human mGlu5. The experiment in a line: cell-based.
Data set [13] can be described thus: Intrinsic clearance in liver microsomes, mouse. The note with it: pH 7.4. In kind it is in vitro ADME.
Data set [14] can be described thus: Plasma protein binding, mouse. The note with it: pH 7.4. The format is in vitro ADME.
A short description of data set [15]: Mouse IV and PO pharmacokinetics. The format is in vivo.
Data set [16] has as its system marble burying. Nature of the data set: Marble burying assay. In kind it is in vivo, mouse. The note with it: male CD-1 mice, 30 mg/kg i.p., in words.
Setting [17] is: male, Sprague-Dawley, plasma, iv, 0.2 mg/kg.
Where [18] appears, read: male, Sprague-Dawley, plasma, po, 10 mg/kg.

The EC50 is the concentration giving half of the maximal effect. The Ki is the equilibrium dissociation constant of an inhibitor or competing ligand from its target. Higher therefore signals lower affinity. For orientation: CLint scaled means the capacity of the preparation to metabolise the compound, expressed as a volume cleared per time. Lower therefore signals greater metabolic stability. In general, fraction unbound refers to free concentration divided by total concentration. The term Kp denotes the ratio of the level in a tissue or fluid to that in plasma or blood. By half-life is commonly meant the time in which the quantity being followed falls by half. One may read the AUC(0-inf) as total exposure, with the tail of the curve extrapolated. A lower AUC(0-inf) goes with less exposure. The Cmax is the highest concentration seen after dosing. By Tmax is commonly meant the time at which the peak concentration occurs. What is called IC50 is the concentration at which inhibition is half-maximal. High values mean weaker potency, low ones greater potency.

Sequence of rat mGlu5 (P31424 21-1203): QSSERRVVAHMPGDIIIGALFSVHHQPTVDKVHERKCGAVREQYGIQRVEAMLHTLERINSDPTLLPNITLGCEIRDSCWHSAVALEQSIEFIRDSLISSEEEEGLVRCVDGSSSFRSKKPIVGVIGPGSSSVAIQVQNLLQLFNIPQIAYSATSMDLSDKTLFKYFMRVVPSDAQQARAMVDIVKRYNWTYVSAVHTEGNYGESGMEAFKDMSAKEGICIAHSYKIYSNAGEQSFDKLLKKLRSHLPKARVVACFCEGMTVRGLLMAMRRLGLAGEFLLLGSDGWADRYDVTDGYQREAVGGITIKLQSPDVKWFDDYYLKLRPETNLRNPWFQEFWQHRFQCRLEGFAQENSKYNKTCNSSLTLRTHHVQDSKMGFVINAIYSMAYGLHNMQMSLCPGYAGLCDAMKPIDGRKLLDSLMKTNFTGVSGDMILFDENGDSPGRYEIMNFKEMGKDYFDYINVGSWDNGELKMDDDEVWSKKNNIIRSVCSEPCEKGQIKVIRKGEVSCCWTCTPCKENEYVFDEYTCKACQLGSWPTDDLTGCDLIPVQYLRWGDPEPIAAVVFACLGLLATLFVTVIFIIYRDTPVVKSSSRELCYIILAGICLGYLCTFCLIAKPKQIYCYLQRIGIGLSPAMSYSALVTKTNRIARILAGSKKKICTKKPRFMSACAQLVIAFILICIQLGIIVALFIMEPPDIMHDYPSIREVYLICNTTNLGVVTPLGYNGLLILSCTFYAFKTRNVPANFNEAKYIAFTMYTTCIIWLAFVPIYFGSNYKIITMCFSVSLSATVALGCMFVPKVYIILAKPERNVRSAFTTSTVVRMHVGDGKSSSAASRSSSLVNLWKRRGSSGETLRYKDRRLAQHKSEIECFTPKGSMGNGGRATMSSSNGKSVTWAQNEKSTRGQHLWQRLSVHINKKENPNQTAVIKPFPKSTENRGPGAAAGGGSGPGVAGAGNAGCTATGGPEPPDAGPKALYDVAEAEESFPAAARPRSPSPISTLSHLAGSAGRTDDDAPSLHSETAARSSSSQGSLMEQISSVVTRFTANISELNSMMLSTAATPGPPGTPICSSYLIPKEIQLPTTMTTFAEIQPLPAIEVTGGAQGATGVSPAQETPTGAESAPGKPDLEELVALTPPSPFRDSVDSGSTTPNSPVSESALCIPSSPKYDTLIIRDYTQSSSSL
T1 sequence (P41594 21-1212): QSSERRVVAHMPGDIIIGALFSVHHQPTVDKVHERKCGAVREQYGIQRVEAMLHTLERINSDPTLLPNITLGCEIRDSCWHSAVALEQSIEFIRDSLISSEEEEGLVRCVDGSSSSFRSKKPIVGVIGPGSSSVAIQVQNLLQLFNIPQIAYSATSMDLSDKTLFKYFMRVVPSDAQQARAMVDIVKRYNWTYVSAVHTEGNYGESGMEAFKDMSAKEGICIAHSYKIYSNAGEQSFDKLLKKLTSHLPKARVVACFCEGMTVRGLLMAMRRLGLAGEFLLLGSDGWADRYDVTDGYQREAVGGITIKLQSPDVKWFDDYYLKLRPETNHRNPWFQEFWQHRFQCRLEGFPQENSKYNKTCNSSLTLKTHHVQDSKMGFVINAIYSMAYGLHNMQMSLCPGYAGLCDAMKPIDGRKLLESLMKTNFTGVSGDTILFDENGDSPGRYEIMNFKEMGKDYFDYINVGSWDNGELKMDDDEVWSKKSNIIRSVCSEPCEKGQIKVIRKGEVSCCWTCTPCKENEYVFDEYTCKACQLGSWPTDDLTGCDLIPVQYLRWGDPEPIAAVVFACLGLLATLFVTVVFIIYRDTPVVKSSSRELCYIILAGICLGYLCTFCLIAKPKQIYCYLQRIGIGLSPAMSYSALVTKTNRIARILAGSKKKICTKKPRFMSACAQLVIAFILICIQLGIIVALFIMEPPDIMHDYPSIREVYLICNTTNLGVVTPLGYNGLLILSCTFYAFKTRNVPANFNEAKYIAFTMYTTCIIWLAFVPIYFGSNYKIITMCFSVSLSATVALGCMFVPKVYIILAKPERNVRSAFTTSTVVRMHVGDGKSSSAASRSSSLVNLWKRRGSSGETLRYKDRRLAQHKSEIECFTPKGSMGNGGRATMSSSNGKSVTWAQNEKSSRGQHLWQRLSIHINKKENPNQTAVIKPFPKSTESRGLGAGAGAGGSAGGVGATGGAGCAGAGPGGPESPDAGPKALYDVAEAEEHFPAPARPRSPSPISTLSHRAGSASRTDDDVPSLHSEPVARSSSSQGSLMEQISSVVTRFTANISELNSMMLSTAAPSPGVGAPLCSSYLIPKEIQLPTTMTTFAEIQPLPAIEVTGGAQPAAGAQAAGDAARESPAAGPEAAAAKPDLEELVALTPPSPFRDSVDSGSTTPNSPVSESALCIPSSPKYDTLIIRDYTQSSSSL

In the case of `Cc1ccc(Oc2cc(C(=O)NCc3ccc(F)cn3)nc3ccsc23)cn1` [Compound 17a, N-((5-Fluoropyridin-2-yl)methyl)-7-((6-methylpyridin-3-yl)oxy)thieno[3,2-b]pyridine-5-carboxamide], the EC50 in [1] (hmGlu5 EC50 (μM), Table 2) stood at 0.52 µM. Moreover, the “fold improvement in potency in comparison to hit compound 12” value in data set [1] (mGlu5 PAM EC50) was found to be 5 fold. Moreover, in [2], the inhibition constant Ki is over 10000 nM and the “displacement of [3H]methoxyPEPy radioligand binding” value is recorded as “weak binding”. Moreover, the “functional activity at mGlu1–4,7,8” value in data set [3] was over 30 µM. Moreover, the intrinsic metabolic clearance (CLint scaled) at 1 µM in [4] was found to be 152 mL/min/kg. This molecule also gave a CLint scaled at 1 µM in data set [5] of 173 mL/min/kg. In addition, the fraction unbound at 6 h, 5 µM in data set [6] was 0.048. The same molecule displayed an unbound share (fraction unbound) at 6 h, 5 µM in data set [7] of 0.056. For the same molecule, the free fraction (fraction unbound) at 6 h, 1 µM in data set [8] is 0.03. Moreover, in data set [9], the concentration ratio (Kp) at 0.25 h worked out at 0.83 and the Kp uu at 0.25 h amounted to 0.52. Further, the “F (%)” value in data set [10] (PO 10 mg/kg, 10 mg/kg) was 8.22%. For the same molecule, in [10] (setting [17]), the Vd was 2.2 L/kg, the clearance is 36.9 mL/min/kg and the half-life is 82.2 min. For the same molecule, in data set [10] (setting [18]), the total exposure AUC(0-inf) was found to be 371 ng·h/mL, the peak concentration (Cmax) turned out to be 152 ng/mL and the Tmax stood at 30 min. The “reversal of AHL” value in data set [11] (60 mg/kg i.p., 30 min prior to 0.75 mg/kg s.c. amphetamine) is given as about 30%. Moreover, the “reversal of amphetamine-induced hyperlocomotion” value in data set [11] (30 or 60 mg/kg i.p., in words) was “reversed amphetamine-induced hyperlocomotion; also recorded: Dose-dependent reversal”.
Take `Cc1ccc(Oc2ccnc(C(=O)NCc3ccc(F)cn3)c2)cn1` [Compound 21d]: the “mGlu5 PAM activity” value in data set [1] (in words) was “complete loss of activity”.
Turning to `Cc1ccc(Nc2cc(C(=O)NCc3ccc(F)cn3)nc3ccsc23)cn1` [Compound 26], in data set [12], the 50% inhibitory concentration (IC50) was over 30000 nM.
In [12], `Cc1ccc(Cc2cc(C(=O)NCc3ccc(F)cn3)nc3ccsc23)cn1` [Compound 27] had a half-inhibitory concentration (IC50) of over 30000 nM.
`Cc1cncc(Oc2cc(C(=O)NCc3ccc(F)cn3)nc3ccsc23)c1` [Compound 28a] yielded an IC50 in data set [12] of 260 nM.
On the same count and under the same terms, next, `Cc1ccncc1Oc1cc(C(=O)NCc2ccc(F)cn2)nc2ccsc12` [Compound 28b]: 203 nM.
`Cc1ncccc1Oc1cc(C(=O)NCc2ccc(F)cn2)nc2ccsc12` [Compound 28c] came in with a half-inhibitory concentration (IC50) in [12] of over 30000 nM.
Turning to `O=C(NCc1ccc(F)cn1)c1cc(Oc2cccnc2)c2sccc2n1` [Compound 28d, N-((5-fluoropyridin-2-yl)methyl)-7-(pyridin-3-yloxy)thieno[3,2-b]pyridine-5-carboxamide], the inhibitory constant (Ki) in data set [2] stood at 160 nM. The “displacement of [3H]methoxyPEPy radioligand binding” value in [2] is listed as “full displacement of radioligand binding”. Also, the “functional activity at mGlu1–4,7,8” value in data set [3] was over 30 µM. The intrinsic clearance (CLint scaled) at 1 µM in data set [4] amounted to 314 mL/min/kg; in data set [13] it was 970 mL/min/kg; in [5], 47 mL/min/kg. Besides, the free fraction (fraction unbound) at 6 h, 5 µM in data set [6] was 0.115; in data set [14] it was 0.062; in data set [7], 0.068. Also, the unbound share (fraction unbound) at 6 h, 1 µM in data set [8] is 0.035. In addition, the “drug in blood following PO administration” value in data set [15] (PO 10 mg/kg, in words) is “no measurable drug in blood”. Also, the Vd in [15] (plasma, iv, 1 mg/kg) was 8.2 L/kg. This molecule had a clearance in [15] (plasma, iv, 1 mg/kg) of 141 mL/min/kg. This molecule also had a half-life in [15] (plasma, iv, 1 mg/kg) of 41.4 min. Further, the marble burying result in data set [16] is reported as “anxiolytic activity; also recorded: significant reduction in marble burying; also recorded: Inhibition of marble burying”.
In the case of `Cc1ccc(Oc2cc(C(=O)NCc3ccc(F)cn3)nc3ccsc23)nc1` [Compound 28e], half-maximal inhibition in data set [12] (IC50) required 1900 nM.
